Source: ChEMBL document CHEMBL1155985, “Water-soluble phosphate prodrugs of pleuromutilin analogues with potent in vivo antibacterial activity against Gram-positive pathogens” (Bioorg Med Chem Lett, 2009)
Values after ≈ are worked out from the molar mass of the structure shown.

What was measured:
[1] = test system: Rattus norvegicus; assay: AUC (0 to infinity) in Sprague-Dawley rat assessed as parent drug level at 100 mg/kg, iv; format: ADME, organism-based, Plasma; set-up: dose 100 mg/kg, route intravenous, time infinity; details: in vivo
In short: (§1)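 Male Sprague-Dawley rats (n = 3) were dosed iv with the phosphate prodrug at 10, 30 or 100 mg/kg. Plasma levels of the parent drug were measured over time. Tmax, Cmax, AUC and elimination half-life were then derived from these levels.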

[2] = test system: Rattus norvegicus; assay: Half life in Sprague-Dawley rat assessed as parent drug level at 100 mg/kg, iv; format: ADME, organism-based; set-up: dose 100 mg/kg, route intravenous; details: in vivo; in short: as §1
[3] = test system: Rattus norvegicus; assay: Cmax in Sprague-Dawley rat assessed as parent drug level at 30 mg/kg, iv; format: ADME, organism-based; set-up: dose 30 mg/kg, route intravenous; details: in vivo; in short: as §1
[4] = test system: Rattus norvegicus; assay: Tmax in Sprague-Dawley rat assessed as parent drug level at 10 mg/kg, iv; format: ADME, organism-based; set-up: dose 10 mg/kg, route intravenous; details: in vivo; in short: as §1
[5] = test system: Rattus norvegicus; assay: AUC (0 to infinity) in Sprague-Dawley rat assessed as parent drug level at 10 mg/kg, iv; format: ADME, organism-based, Plasma; set-up: dose 10 mg/kg, route intravenous, time infinity; details: in vivo; in short: as §1
[6] = test system: Rattus norvegicus; assay: Tmax in Sprague-Dawley rat assessed as parent drug level at 100 mg/kg, iv; format: ADME, organism-based; set-up: dose 100 mg/kg, route intravenous; details: in vivo; in short: as §1
[7] = Stability in buffer at pH 7.4 assessed as remaining compound at 10 mg/ml after 14 days; format: physicochemical; details: read-out: Activity
In short: (§2)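 Compounds at 10 mg/mL in pH 7.4 buffer were kept at room temperature. Percent parent remaining was measured by UV/HPLC at 8 h and at 14 days.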

[8] = test system: Rattus norvegicus; assay: Half life in Sprague-Dawley rat assessed as parent drug level at 30 mg/kg, iv; format: ADME, organism-based; set-up: dose 30 mg/kg, route intravenous; details: in vivo; in short: as §1
[9] = Aqueous solubility of the compound; format: physicochemical
[10] = test system: Rattus norvegicus; assay: AUC (0 to infinity) in Sprague-Dawley rat assessed as parent drug level at 30 mg/kg, iv; format: ADME, organism-based, Plasma; set-up: time infinity, dose 30 mg/kg, route intravenous; details: in vivo; in short: as §1
[11] = test system: Rattus norvegicus; assay: Half life in Sprague-Dawley rat assessed as parent drug level at 10 mg/kg, iv; format: ADME, organism-based; set-up: dose 10 mg/kg, route intravenous; details: in vivo; in short: as §1
[12] = test system: Rattus norvegicus; assay: Tmax in Sprague-Dawley rat assessed as parent drug level at 30 mg/kg, iv; format: ADME, organism-based; set-up: dose 30 mg/kg, route intravenous; details: in vivo; in short: as §1
[13] = test system: Staphylococcus aureus; assay: Antibacterial activity against methicillin-resistant Staphylococcus aureus 236-29 infected in mouse dosed 1 hr and 4 hr after infection, iv; format: functional; details: 236-29, iv
In short: (§3)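 Lethal systemic S. aureus infection in mice, inoculated intraperitoneally; test agent given iv twice, at 1 h and 4 h post-infection. ED50 taken as the dose giving 50% mouse survival, reported with 95% confidence ranges.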

[14] = Stability in buffer at pH 7.4 assessed as remaining compound at 10 mg/ml after 8 hrs; format: physicochemical; details: read-out: Activity; in short: as §2
[15] = test system: Rattus norvegicus; assay: Cmax in Sprague-Dawley rat assessed as parent drug level at 100 mg/kg, iv; format: ADME, organism-based; set-up: dose 100 mg/kg, route intravenous; details: in vivo; in short: as §1
[16] = test system: Staphylococcus aureus; assay: Antibacterial activity against methicillin-susceptible Staphylococcus aureus 232-51 infected in mouse dosed 1 hr and 4 hr after infection, iv; format: functional; details: 232-51, iv; in short: as §3
[17] = Toxicity against iv dosed ICR mouse; format: organism-based; details: in vivo
In short: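 Acute toxicity after iv administration in SPF-level ICR mice (n = 50); LD50 determined.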

[18] = test system: Rattus norvegicus; assay: Cmax in Sprague-Dawley rat assessed as parent drug level at 10 mg/kg, iv; format: ADME, organism-based; set-up: dose 10 mg/kg, route intravenous; details: in vivo; in short: as §1
[19] = test system: Staphylococcus aureus; assay: Antibacterial activity against methicillin-susceptible Staphylococcus aureus by agar dilution method; format: functional
In short: (§4)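 MICs by agar dilution following NCCLS guidance against resistant and susceptible Gram-positive strains; retapamulin and linezolid run as positive controls.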

[20] = test system: Streptococcus pneumoniae; assay: Antibacterial activity against Streptococcus pneumoniae by agar dilution method; format: functional
In short: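 MIC was measured by agar dilution following NCCLS guidelines, with retapamulin and linezolid as positive controls.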

[21] = test system: Staphylococcus aureus; assay: Antibacterial activity against methicillin-resistant Staphylococcus aureus by agar dilution method; format: functional; in short: as §4
[22] = test system: Staphylococcus epidermidis; assay: Antibacterial activity against methicillin-susceptible Staphylococcus epidermidis by agar dilution method; format: functional; in short: as §4
[23] = test system: Staphylococcus epidermidis; assay: Antibacterial activity against methicillin-resistant Staphylococcus epidermidis by agar dilution method; format: functional; in short: as §4
[24] = Staphylococcus aureus, read-out: MIC

SMILES	remaining at 336 h, 10 mg/ml [7] [%]	solubility [9] [mg/mL]	remaining at 8 h, 10 mg/ml [14] [%]	MIC [19, 24] [µg/mL]	MIC [20] [µg/mL]	MIC [21] [µg/mL]	MIC [22] [µg/mL]	MIC [23] [µg/mL]	other results
CC[C@]1(C)C[C@@H](OC(=O)NC(=O)c2ccc(OP(=O)([O-])[O-])cc2)[C@]2(C)[C@H](C)CC[C@]3(CCC(=O)[C@@H]32)[C@@H](C)[C@@H]1O.[Na+].[Na+]	99.6	96.8	100						AUC [1]: 32.6 µg·h/mL; t1/2 [2]: 37.8 min; Cmax [3]: 11.3 µg/mL; Tmax [4]: 4.98 min; AUC [5]: 1.29 µg·h/mL; Tmax [6]: 4.98 min; t1/2 [8]: 45 min; AUC [10]: 5.04 µg·h/mL; t1/2 [11]: 30.6 min; Tmax [12]: 4.98 min; ED50 [13]: 20.9 mg/kg; Cmax [15]: 67.5 µg/mL; ED50 [16]: 17.4 mg/kg; LD50 [17]: 1010 mg/kg; Cmax [18]: 3.39 µg/mL
C=C[C@]1(C)C[C@@H](OC(=O)NC(=O)c2ccc(OC)cc2)[C@]2(C)[C@H](C)CC[C@]3(CCC(=O)[C@@H]32)[C@@H](C)[C@@H]1OP(=O)([O-])[O-].[Na+].[Na+]	99.8	57.6	100						
CC[C@]1(C)C[C@@H](OC(=O)NC(=O)c2ccc(O)cc2)[C@]2(C)[C@H](C)CC[C@]3(CCC(=O)[C@@H]32)[C@@H](C)[C@@H]1OP(=O)([O-])[O-].[Na+].[Na+]	99.5	52.3	100						
C=C[C@]1(C)C[C@@H](OC(=O)NC(=O)c2ccc(OC)cc2)[C@]2(C)[C@H](C)CC[C@]3(CCC(=O)[C@@H]32)[C@@H](C)[C@@H]1O				0.0625 (≈ 0.126 µM)	0.125 (≈ 0.251 µM)	0.0625 (≈ 0.126 µM)	0.0625 (≈ 0.126 µM)	0.0625 (≈ 0.126 µM)	
C=C[C@]1(C)C[C@@H](OC(=O)NC(=O)c2ccc(O)cc2)[C@]2(C)[C@H](C)CC[C@]3(CCC(=O)[C@@H]32)[C@@H](C)[C@@H]1O				0.125 (≈ 0.258 µM)	0.25 (≈ 0.517 µM)	0.125 (≈ 0.258 µM)	0.0625 (≈ 0.129 µM)	0.125 (≈ 0.258 µM)	
CC(=O)NC[C@H]1CN(c2ccc(N3CCOCC3)c(F)c2)C(=O)O1 [LINEZOLID]						1 (≈ 2.96 µM)	0.5 (≈ 1.48 µM)	1 (≈ 2.96 µM)	MIC [19]: 0.5 µg/mL (≈ 1.48 µM)
C=C[C@]1(C)C[C@@H](OC(=O)CS[C@@H]2C[C@H]3CC[C@@H](C2)N3C)[C@]2(C)[C@H](C)CC[C@]3(CCC(=O)[C@H]32)[C@@H](C)[C@@H]1O [RETAPAMULIN]				0.031 (≈ 0.0599 µM)	0.031 (≈ 0.0599 µM)	0.031 (≈ 0.0599 µM)	0.031 (≈ 0.0599 µM)	0.031 (≈ 0.0599 µM)	
CN[C@H](CC(C)C)C(=O)N[C@H]1C(=O)N[C@@H](CC(N)=O)C(=O)N[C@H]2C(=O)N[C@H]3C(=O)N[C@H](C(=O)N[C@H](C(=O)O)c4cc(O)cc(O)c4-c4cc3ccc4O)[C@H](O)c3ccc(c(Cl)c3)Oc3cc2cc(c3O[C@@H]2O[C@H](CO)[C@@H](O)[C@H](O)[C@H]2O[C@H]2C[C@](C)(N)[C@H](O)[C@H](C)O2)Oc2ccc(cc2Cl)[C@H]1O [VANCOMYCIN]									ED50 [13]: 15.8 mg/kg; ED50 [16]: 13.5 mg/kg
